Results taken from PubChem BioAssay.
Records with an inconclusive call do not appear.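 Rule for the calls, unless noted: active = cell viability at or below a set limit in both duplicate runs, the limit being the all-compound median minus 4 SD (cut at about 23% in these data, passing the limit was not always enough); inconclusive = no clear call, values can overlap the other calls; inactive = the rest.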

Key:
[1] = OD615 S. cerevisiae growth inhibition, permissive medium, pilot counter-assay, permissive growth control for S. cerevisiae lifespan shortening project (AID 705;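 active = growth inhibition above 25% in both replicates, a cutoff set 3 SD above the mean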); conditions: OD615, 24 h, at 10 µM, hits give high values
Summary of the method: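 assay system = Saccharomyces cerevisiae strain carrying genetically modified DeaD replicative-lifespan system | medium = SC raffinose/galactose permissive medium | dosing = 10 µM single dose, 0.25% DMSO | schedule = 24 h compound exposure at 30 °C after 4 h pre-growth | measured by = OD at 615 nm | read-out basis = growth inhibition from lowered OD615 after 24 h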

[2] = Restrictive medium S. cerevisiae growth inhibition, OD615, pilot screen of yeast lifespan reduction project, restrictive growth control (AID 706;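 active = growth inhibition above a set limit, 3 SD over mean compound inhibition, in both replicates, cut at about 43% in these data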;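 note: modified DeaD lifespan yeast strain shifted to restrictive glucose medium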); conditions: OD615, 48 h, at 10 µM, hits give high values
Summary of the method: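 Buffer or medium: CSMM-D glucose medium. Material: genetically modified Saccharomyces cerevisiae, DeaD replicative lifespan assay strain. Times: 48 h compound exposure at 30 °C. Measured by: optical density at 615 nm.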

[3] = viability gain of MRP-1-high H69AR cells under doxorubicin, pilot screen, MRP-1 activator project, CellTiter-Glo, duplicate (AID 807;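 active = viability increase at or above a cutoff of the median across tested compounds plus 3 SD, cut at about 8.5% in these data, passing the limit was not always enough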;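 note: compound pretreatment 18-22 h then 72 h combined with doxorubicin; 0% = doxorubicin alone and 100% = vehicle without doxorubicin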); conditions: H69AR viability with doxorubicin, CellTiter-Glo luminescence; at 10 µM; hits give high values
[4] = growth suppression of beta-catenin knockout HCT116, pilot screen, human colon tumor cells (AID 823); conditions: CellTiter-Glo, 60 h, at 10 µM, hits give low values;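 note: 0% = wells killed by 20 µM Hyamine and 100% = untreated DMSO cell wells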
[5] = growth suppression of PTEN-deleted HCT116, pilot screen, cell-based, HCT116 clonal line, CellTiter-Glo (AID 824;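 active = viability at or below 27.92% in each of two runs, the all-compound median minus 4 SD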;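 note: 0% = 20 µM Hyamine control and 100% = vehicle cell control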); conditions: 60 h, at 10 µM, hits give low values
[6] = inhibitors of the yeast RAM network, pilot screen, dse1pr::URA3 reporter, 5-FOA selection (AID 869;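 active = inhibition over a set limit, the all-compound mean plus 3 SD, in both replicate runs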;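 note: 0% = DMSO wells with no growth and 100% = 10 µM 1-NA-PP1 with full growth; RAM network block rescues cells from 5-FOA so hits raise OD615 growth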); conditions: S. cerevisiae dse1pr::URA3 5-FOA growth, OD615, 2 d; at 10 µM; hits give high values; strain carries analog-sensitive mutant Cbk1 kinase
[7] = RAM signaling pathway blockade in yeast – S. cerevisiae, Pdr1DBD-CYC8 efflux-inhibited sensitized strain, primary screen (AID 1298;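 active = RAM network inhibition above 8.4% in each of two replicates, 3 SD over the compound average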;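 note: 0% = DMSO untreated cells without growth and 100% = 10 µM 1-NA-PP1 full growth; higher means more yeast growth rescued from 5-FOA killing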); conditions: S. cerevisiae cbk1-as DSE1-URA3 strain, 5-FOA growth OD615, 2 d; at 50 µM; hits give high values

COc1ccc(NC(=O)NCCN2CCN(c3cccc(Cl)c3)CC2)cc1
inactive: growth inhibition [1] 1.49% | growth inhibition [2] -5.71% | viability increase [3] -1.77% | viability [4] 76.9% | viability [5] 71.9% | inhibition [6] 0.88% | RAM network inhibition [7] 3.82%

CCSCCOC(=O)C1=C(C)NC(=O)NC1c1cccc(OC)c1OC (stereo not drawn)
inactive: growth inhibition [1] -15% | growth inhibition [2] -9.84% | viability increase [3] -1.39% | viability [4] 96.8% | viability [5] 96.9% | inhibition [6] 0.96% | RAM network inhibition [7] 0.63%

COc1ccc(C2(C(=O)NCCCN(C)C)CCOCC2)cc1
inactive: growth inhibition [1] -19.3% | growth inhibition [2] -23.9% | viability increase [3] -0.22% | viability [4] 98.3% | viability [5] 100% | inhibition [6] 1.26% | RAM network inhibition [7] 1.69%

Cc1noc(C)c1S(=O)(=O)N(CC(=O)N1CCCC1)c1ccc(C(C)C)cc1
inactive: growth inhibition [1] -1.45% | growth inhibition [2] -1.11% | viability increase [3] -5.13% | viability [4] 83.6% | viability [5] 83% | inhibition [6] 0.4% | RAM network inhibition [7] 4.43%

CCOc1ccc(NC(=O)C2C3C=CC4(CN(C(C(=O)OC)C(C)C)C(=O)C24)O3)cc1 (stereo not drawn)
inactive: growth inhibition [1] -9.79% | growth inhibition [2] 5.85% | viability increase [3] -1.43% | viability [4] 108% | viability [5] 102% | inhibition [6] 1.31% | RAM network inhibition [7] 6.37%

CCOC(=O)Cc1cnc(NC(=O)c2ccccc2)s1
inactive: growth inhibition [1] 6.17% | growth inhibition [2] 5.05% | viability increase [3] -1.51% | viability [4] 92.3% | viability [5] 89.6% | inhibition [6] 0.365% | RAM network inhibition [7] 2.27%

COC(=O)c1ccc(OCC(O)CN2CCC(C)CC2)cc1 (stereo not drawn)
inactive: growth inhibition [1] -2.79% | growth inhibition [2] -3.85% | viability increase [3] -2.26% | viability [4] 92.3% | viability [5] 94.1% | inhibition [6] 0.835% | RAM network inhibition [7] 4.68%

CC1Cc2ccccc2N1C(=O)CCn1c(=O)sc2ccccc21 (stereo not drawn)
inactive: growth inhibition [1] -4.26% | growth inhibition [2] -16.9% | viability increase [3] -1.79% | viability [4] 93.3% | viability [5] 85.3% | inhibition [6] 1.17% | RAM network inhibition [7] 3.45%

Nc1nc(SCC(=O)N2CCCc3ccccc32)n(-c2ccccc2)n1
inactive: growth inhibition [1] -4.37% | growth inhibition [2] 0.05% | viability increase [3] -4.68% | viability [4] 108% | viability [5] 99.3% | inhibition [6] 2.67% | RAM network inhibition [7] 6.67%

CCOCCCNC(=O)C(c1ccc(C)cc1)N(Cc1ccc2c(c1)OCO2)C(=O)CNC(C)=O (stereo not drawn)
inactive: growth inhibition [1] -8.64% | growth inhibition [2] 0.77% | viability increase [3] 0.84% | viability [4] 100% | viability [5] 102% | inhibition [6] 0.88% | RAM network inhibition [7] 2.3%

CCOc1ccc(-n2c(SCC(=O)NCc3ccco3)nc3c(c2=O)SCC3)cc1
inactive: growth inhibition [1] -21.1% | growth inhibition [2] -19.1% | viability increase [3] -3.31% | viability [4] 95.2% | viability [5] 98.4% | inhibition [6] 3.37% | RAM network inhibition [7] 7.34%

COc1cccc(C2=N/C(=C\N(C)C)C(=O)O2)c1
inactive: growth inhibition [1] 1.7% | growth inhibition [2] 11.6% | viability increase [3] -0.29% | viability [4] 94.7% | viability [5] 102% | inhibition [6] -0.855% | RAM network inhibition [7] 2.96%

CCc1nnc(NC(=O)CSc2nnc(Cc3cccn3C)n2CCOC)s1
inactive: growth inhibition [1] -4.61% | growth inhibition [2] 32.5% | viability increase [3] -0.66% | viability [4] 96.8% | viability [5] 98.3% | inhibition [6] 0.98% | RAM network inhibition [7] 2.84%

O=C(CCCN1C(=O)CSc2ncccc21)N1CCN(Cc2ccccc2)CC1
inactive: growth inhibition [1] -1.92% | growth inhibition [2] -2.68% | viability increase [3] -2.06% | viability [4] 92.4% | viability [5] 91.7% | inhibition [6] 2.33% | RAM network inhibition [7] 2.55%

Cc1cc2c3nonc3ccc2n1-c1ccccc1
inactive: growth inhibition [1] -16.1% | growth inhibition [2] -15% | viability increase [3] -2.59% | viability [4] 83% | viability [5] 86% | inhibition [6] 0.9% | RAM network inhibition [7] 6.15%

O=C(NCC1COc2ccccc2O1)C1CCCN(S(=O)(=O)c2cccc3cccnc23)C1 (stereo not drawn)
inactive: growth inhibition [1] -2.58% | growth inhibition [2] -19.5% | viability increase [3] 0.43% | viability [4] 71.8% | viability [5] 72.9% | inhibition [6] 2.7% | RAM network inhibition [7] 3.24%

CC1Cc2nc(SCC(=O)OCc3ccccc3)n(C)c(=O)c2S1 (stereo not drawn)
inactive: growth inhibition [1] 5.29% | growth inhibition [2] 1.86% | viability increase [3] -3.06% | viability [4] 102% | viability [5] 93.8% | inhibition [6] 0.69% | RAM network inhibition [7] 6.68%

COc1ccccc1NC(=O)C1=C(C)Nc2nc(-c3cccs3)nn2C1c1cccnc1 (stereo not drawn)
inactive: growth inhibition [1] -13.7% | growth inhibition [2] -9.57% | viability increase [3] -5.67% | viability [4] 86.7% | viability [5] 91.4% | inhibition [6] 2.23% | RAM network inhibition [7] 4.86%

CCC(=O)Nc1ccc(C(=O)n2nc(C)cc2C)cc1
inactive: growth inhibition [1] 15.8% | growth inhibition [2] 7.33% | viability increase [3] -2.24% | viability [4] 103% | viability [5] 98.9% | inhibition [6] 1.12% | RAM network inhibition [7] -0.72%

Cc1c(N=C/C=C/c2ccccc2)cnn1C
inactive: growth inhibition [1] -8.46% | growth inhibition [2] -12.3% | viability increase [3] -5.08% | viability [4] 91.7% | viability [5] 90.5% | inhibition [6] 1.85% | RAM network inhibition [7] 3.36%

CCOC(=O)N1CCN(C(=O)C2CCN(C(=O)c3cc4sccc4n3CC)CC2)CC1
inactive: growth inhibition [1] -16.3% | growth inhibition [2] -18.7% | viability increase [3] -3.05% | viability [4] 91.7% | viability [5] 98.9% | inhibition [6] 0.825% | RAM network inhibition [7] 3.06%

CC(=O)C1=C(C)NC(SCC(=O)c2ccc(C)cc2)=C(C#N)C1c1ccco1 (stereo not drawn)
inactive: growth inhibition [1] -5.27% | growth inhibition [2] 32.5% | viability increase [3] -6.5% | viability [4] 49.2% | viability [5] 52.7% | inhibition [6] 4.71% | RAM network inhibition [7] 2.93%

CCOC(=O)N1CCN(C(=O)CSc2nnc(Cn3c(=O)sc4ccccc43)n2C)CC1
inactive: growth inhibition [1] -12.9% | growth inhibition [2] -13% | viability increase [3] -2.25% | viability [4] 98.4% | viability [5] 95.8% | inhibition [6] 1.69% | RAM network inhibition [7] 1.9%

COc1ccc(-c2nc(CS(=O)CC(=O)NCC3CCCO3)c(C)o2)cc1 (stereo not drawn)
inactive: growth inhibition [1] -7.51% | growth inhibition [2] 15.5% | viability increase [3] -2.38% | viability [4] 97.8% | viability [5] 102% | inhibition [6] -0.795% | RAM network inhibition [7] 4.03%
